Source: ChEMBL document CHEMBL1148112, “Inhibition of tumor-promoting effects by poricoic acids G and H and other lanostane-type triterpenes and cytotoxic activity of poricoic acids A and G from Poria cocos” (J Nat Prod, 2002)

Legend:
Raji [1] = experiment: Inhibition of 12-O-tetradecanoylphorbol-13-acetate induced EBV-early antigen activation in human Raji cells assessed as EA activation at 1000 molar ratio after 48 hrs by indirect immunofluorescence method relative to TPA; type: cell-based; parameters: scale not given: the % may be the effect or the level left; details: human gammaherpesvirus 4
Method in brief: (§1)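 Raji cells (EBV genome-carrying, nonproducer) at 1 × 10^6/mL in 10% FBS RPMI 1640, incubated 37 °C for 48 h with n-butyric acid (4 mM) plus 32 pmol TPA (20 ng/mL), compound added in DMSO. EA-positive cells detected by indirect immunofluorescence using NPC patient sera; at least 500 cells counted, run twice, expressed relative to butyric acid + TPA control.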

Raji [2] = experiment: Inhibition of 12-O-tetradecanoylphorbol-13-acetate induced EBV-early antigen activation in human Raji cells assessed as EA activation at 500 molar ratio after 48 hrs by indirect immunofluorescence method relative to TPA; type: cell-based; parameters: scale not given: the % may be the effect or the level left; details: human gammaherpesvirus 4; method in brief: as §1
Raji [3] = experiment: Inhibition of 12-O-tetradecanoylphorbol-13-acetate induced EBV-early antigen activation in human Raji cells assessed as EA activation at 100 molar ratio after 48 hrs by indirect immunofluorescence method relative to TPA; type: cell-based; details: human gammaherpesvirus 4; method in brief: as §1
Raji [4] = experiment: Inhibition of 12-O-tetradecanoylphorbol-13-acetate induced EBV-early antigen activation in human Raji cells assessed as EA activation at 10 molar ratio after 48 hrs by indirect immunofluorescence method relative to TPA; type: cell-based; details: human gammaherpesvirus 4; method in brief: as §1
[5] = Cytotoxicity against human Raji cells assessed as cell viability at 1000 molar ratio; type: cell-based; details: read-out: Activity
[6] = Growth inhibition of human NCI60 cells after 48 hrs by sulforhodamine B assay; type: functional; details: NCI60, 48 h
Method in brief: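 NCI 60-cell panel (lung, colon, melanoma, renal, ovarian, brain, leukemia), continuous 48 h exposure, at least five 10-fold dilutions from a top concentration of 10^-4 M; cell growth estimated by sulforhodamine B protein staining.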

Compound | Activity (Raji [1]) [%] | Activity (Raji [2]) [%] | Remaining EA activation relative to TPA control (Raji [3]) [%] | EA activation relative to TPA control (Raji [4]) [%] | viability at 1000 molar ratio [5] [%] | GI50 [6] [µM]
C=C(CC[C@@H](C(=O)O)[C@H]1[C@H](O)C[C@@]2(C)C3=C(CC[C@]12C)[C@@](C)(CCC(=O)O)[C@H](C(=C)C)CC3)C(C)C [PORICOIC ACID H] | 0 | 15.7 | 53.8 | 80.8 | 70 | 
C=C(CC[C@@H](C(=O)O)[C@H]1[C@H](O)C[C@@]2(C)C3=CC[C@H]4C(C)(C)C(=O)CC[C@]4(C)C3=CC[C@]12C)C(C)C [POLYPORENIC ACID B] | 0 | 26.3 | 68.7 | 92.6 | 70 | 
C=C(CC[C@@H](C(=O)O)[C@H]1[C@H](O)C[C@@]2(C)C3=C(CC[C@]12C)[C@@]1(C)CC[C@H](O)C(C)(C)[C@@H]1CC3)C(C)C [TUMULOSIC ACID] | 0 | 22.7 | 64.9 | 90.5 | 70 | 
C=C(C)[C@@H]1CC=C2C(=CC[C@]3(C)[C@@H]([C@@H](CCC=C(C)C)C(=O)O)[C@H](O)C[C@@]23C)[C@@]1(C)CCC(=O)O [PORICOIC ACID B] | 0 | 14.3 | 54 | 80.7 | 70 | 
COC(=O)[C@]1(C)CCC[C@]2(C)c3ccc(C(C)C)cc3CC[C@@H]12 [METHYL DEHYDROABIETATE] | 0 | 23.2 | 68.3 | 91.6 | 60 | 
C=C(C)[C@@H]1CCC2=C(CC[C@]3(C)[C@@H]([C@@H](CCC=C(C)C)C(=O)O)[C@H](O)C[C@@]23C)[C@@]1(C)CCC(=O)O [PORICOIC ACID G] | 0 | 16 | 55.9 | 82.8 | 70 | 
C=C(CC[C@@H](C(=O)O)[C@H]1[C@H](O)C[C@@]2(C)C3=CC[C@@H](C(=C)C)[C@](C)(CCC(=O)O)C3=CC[C@]12C)C(C)C [PORICOIC ACID A] | 0 | 18.5 | 58.9 | 83.8 | 70 | 15
C=C(CC[C@@H](C(=O)O)[C@H]1[C@H](O)C[C@@]2(C)C3=CC[C@H]4C(C)(C)[C@@H](O)CC[C@]4(C)C3=CC[C@]12C)C(C)C [DEHYDROTUMULOSIC ACID] | 0 | 22.7 | 64.9 | 90.5 | 70 | 
C=C(CC[C@@H](C(=O)O)[C@H]1[C@H](O)C[C@@]2(C)C3=CC[C@H]4C(C)(C)[C@H](O)CC[C@]4(C)C3=CC[C@]12C)C(C)(C)O | 0 | 13.2 | 51.6 | 79.4 | 70 | 
CC1=C(/C=C/C(C)=C/C=C/C(C)=C/C=C/C=C(C)/C=C/C=C(C)/C=C/C2=C(C)CCCC2(C)C)C(C)(C)CCC1 | 8.6 |  |  | 100 |  | 
C=C(CC[C@@H](C(=O)O)[C@H]1[C@H](O)C[C@@]2(C)C3=CC[C@H]4C(C)(C)[C@H](O)CC[C@]4(C)C3=CC[C@]12C)C(C)C | 0 | 25.5 | 67 | 93.8 | 70 | 
